# Source: PubChem
# In the library only some 2.2% were active in any assay of this set; here they are far more common.
# ARFGAP1 inh: rat ARFGAP1 inhibition | Q62848 | Arfgap1-stimulated ARF1 GTP hydrolysis, GDP FP detection | inhibition, % at 16.5 µM | 360,000 compounds, 0.26% hits;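 active = inhibition above a per-plate limit, mean inhibition of low control wells plus 3 SD, cut at about 25% in these data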;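 also: 0% = DMSO wells with enzyme and 100% = wells lacking Arfgap1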
# Target sequence (Q62848 1-136 limits assumed): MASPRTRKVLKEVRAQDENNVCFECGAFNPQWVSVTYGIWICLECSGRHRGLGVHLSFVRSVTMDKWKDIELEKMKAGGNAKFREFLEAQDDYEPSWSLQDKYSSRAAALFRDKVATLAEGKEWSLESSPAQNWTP
#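 system = rat Arfgap1 catalytic domain, aa 1-136 | technique = FP, GDP Alexa 633 tracer displaced from anti-GDP antibody, 620/688 nm | compound = one concentration, 16.5 µM, DMSO 1.26% | medium = HEPES-based buffer, pH 7.5 | timing = compound-enzyme preincubation 20 min, reaction 120 min, detection 60 min, 25 °C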
# NadD inh: blocks S. aureus nicotinate mononucleotide adenylyltransferase | purified NadD enzyme, colorimetric absorbance read-out | inhibition, % at 20 µM | 360,000 compounds, 0.78% hits; in the data active = inhibition above about 26%
# ASAP1 inh: blocks human ASAP1-stimulated Arf1 GTP hydrolysis. 360,000 compounds, 0.19% hits. Q9ULH1. GDP FP detection. inhibition, % at 16.5 µM; in the data active = inhibition above about 25%;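 also: 0% = vehicle with enzyme and substrate and 100% = no enzyme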
# Target sequence (Q9ULH1 325-724 limits assumed): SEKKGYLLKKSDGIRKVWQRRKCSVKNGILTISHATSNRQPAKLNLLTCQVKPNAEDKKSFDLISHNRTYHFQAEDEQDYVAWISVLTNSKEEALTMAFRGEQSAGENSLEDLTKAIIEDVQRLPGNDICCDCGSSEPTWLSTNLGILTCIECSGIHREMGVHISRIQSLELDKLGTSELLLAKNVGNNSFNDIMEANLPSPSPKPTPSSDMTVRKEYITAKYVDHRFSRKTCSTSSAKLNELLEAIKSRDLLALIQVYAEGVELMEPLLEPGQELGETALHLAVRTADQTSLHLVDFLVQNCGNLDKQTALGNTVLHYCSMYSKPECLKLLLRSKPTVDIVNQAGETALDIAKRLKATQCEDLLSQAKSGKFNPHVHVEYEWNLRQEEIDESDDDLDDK
# rCAG RNA binder: r(CAG) repeat RNA binding. TO-PRO-1 dye displacement fluorescence. inhibition, % at 3 µM. 370,000 compounds, 1.3% hits. AID 651821;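 active = inhibition above the plate cutoff, the mean of all test compounds on that plate plus 3 SD, cut at about 35% in these data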;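 also: 0% = DMSO alone and 100% = 100 µM mitoxantrone as full dye displacement; higher means more dye released from RNA so lower well fluorescence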
# NadD inh conf: NadD (S. aureus) inhibition, single concentration confirmation; shares compounds with NadD inh; purified S. aureus NadD, colorimetric enzyme assay; inhibition, % at 20 µM; 2,000 compounds, 13% hits; in the data active = inhibition mostly above about 42%, no sharp cut-off; inactive = mostly below about 42%
# * marks the source's active call; other numbers are inactive results; x = no result shown.
SMILES,ARFGAP1 inh,NadD inh,ASAP1 inh,rCAG RNA binder,NadD inh conf
COc1ccc(/C=N/NC(=O)c2ccc(CN3c4cccc5cccc(c45)S3(=O)=O)cc2)cc1,8,31*,-4,21,33
N#Cc1c(/N=C/c2ccc(-c3ccc(C(=O)O)c(Cl)c3)o2)sc2c1CCCC2,-9,9,-18,3,x
Cc1[nH]nc2c1C(c1cccc(C(F)(F)F)c1)NC2=O (centres undefined),1,x,3,2,x
Cc1ccc(-c2nc3ccc(Br)cn3c2Cc2cccc(F)c2)cc1,-11,31*,-6,26,6
Nc1[nH]c(C(=O)c2ccccc2)c(-c2ccccc2Br)c1C(=O)NCc1ccc(-c2ccccc2)cc1,-1,36*,8,18,50*
Cc1ccc(-n2[nH]c(C)c(/C=N/Nc3ccc([N+](=O)[O-])cc3[N+](=O)[O-])c2=O)cc1C,-6,37*,-5,14,12
C/C=C(/C)C(=O)O[C@@H]1c2c(ccc3ccc(=O)oc23)OC(C)(C)[C@@H]1OC(=O)/C(C)=C\C,1,-16,-8,-5,x
CCCC(NC(=O)Cc1c(C)c2cc3c(C)c(C)oc3c(C)c2oc1=O)C(=O)N[C@@H](Cc1ccccc1)C(=O)O (some centres undefined),-3,18,-9,16,x
CCCCCCCCCCCC1=C(O)C(=O)C=C(O)C1=O,x,37*,x,x,x
COCCCNC(=O)C[C@H]1C[C@@]2(C(=O)OC)C(=C[C@H](C3CCCC3)O[C@@H]2C)N(CCc2ccc(OC)c(OC)c2)C1=O,x,x,x,1,x
O=C(/C=C/c1ccc(Cl)c([N+](=O)[O-])c1)Nc1ccc(N2CCCC2)cc1,15,42*,3,17,0
Cc1ccc(C(=O)N/N=C/c2ccc(-c3cccc(Cl)c3)o2)cn1,11,0,-11,4,x
COc1cccc(CNC[C@H]2O[C@@H](n3ccc(N)nc3=O)[C@H](O)[C@@H]2O)c1OCc1ccc(F)cc1Cl,1,-4,7,2,x
N#CCc1ccc(OC[C@@H](O)CN2CCC(C(O)(c3ccccc3)c3ccccc3)CC2)cc1,x,x,x,2,x
Cc1cc(C)c2oc(-c3ccc(C)c(NC(=S)NC(=O)/C=C/c4ccco4)c3)nc2c1,14,35*,-3,21,-2
c1ccc(-c2nc(SCc3nc4ccccc4[nH]3)c3oc4ccccc4c3n2)cc1,14,31*,-2,8,41
Cc1ccc(Cn2c(CCNc3nc(-c4ccc(Cl)c([N+](=O)[O-])c4)cs3)nc3cc(Cl)c(Cl)cc32)cc1,-2,48*,9,12,2
O=C(NCc1nc2ccccc2[nH]1)C1=C[C@H](c2csc3ccccc23)C[C@H](OCc2ccc(CO)cc2)O1,-7,32*,10,16,45
Cc1ccc(-n2cnc3scc(-c4cccs4)c3c2=O)cc1,-9,-2,12,5,x
COc1cccc(/C=C2/C(=O)NN(c3ccc(Br)cc3)C2=O)c1O,-11,7,1,16,x
COc1cc(C(=O)Nc2nc(-c3cc(C)ccc3C)c(C)s2)ccc1OCC(=O)Nc1ccc(F)cc1,0,33*,0,4,18
COc1ccc(-c2csc(/C(C#N)=C\c3ccc(O)c([N+](=O)[O-])c3)n2)cc1OC,1,27*,-4,8,11
N#CC1=C2SCN(Cc3ccco3)CN2C(=O)CC1c1cccc2ccccc12 (centres undefined),-5,31*,10,37*,9
OCCCn1c(C2CCCN2c2nc(-c3ccc(Cl)cc3)cs2)nc2cc(Cl)c(N3CCCCC3)cc21 (centres undefined),0,33*,-6,10,10
CN(C(=O)[C@@H](Cc1ccccc1)NC(=O)[C@H]1O[C@@H](n2cnc3c(=O)[nH]c(N)nc32)[C@H](O)[C@@H]1O)C1CCCCC1,-2,x,-10,8,x
SMILES,ARFGAP1 inh,NadD inh,ASAP1 inh,rCAG RNA binder,NadD inh conf
CCOC(=O)CCC(=O)Nc1ccc(S(=O)(=O)N2CCc3ccccc32)cc1,4,2,8,8,x
O=C(Nc1ccc(-c2csc(Nc3cccc(C(F)(F)F)c3)n2)cc1)c1cc([N+](=O)[O-])cc(C(F)(F)F)c1,6,33*,-3,4,5
C=CCn1c(=NC(=O)c2ccc(S(=O)(=O)N3CCc4ccccc4C3)cc2)sc2cc(S(N)(=O)=O)ccc21,2,32*,3,27,-4
Cc1ccc(O)c(C(=O)c2cnc3c(c2)c(-c2ccc(F)cc2)c(C#N)c(=O)n3C)c1,2,28*,-11,2,23
Oc1ccc(C[C@H]2CNC(=S)N2C[C@H]2CCCN2C[C@H](Cc2ccccc2)N2C[C@H](Cc3ccc(O)cc3)N(CC3CCCCCC3)C2=S)cc1,0,43*,14,17,14
CCc1ccc2[nH]c(=O)c(C3C(C#N)=C(N)Oc4c3ccc3cccnc43)cc2c1 (centres undefined),-10,38*,-2,18,9
N#CC1=C(N)n2c(s/c(=C\c3cccs3)c2=O)=C(C#N)C1c1cccs1 (centres undefined),4,49*,9,51*,5
C/C(=N\N=C(/N)SC1CC(=O)N(c2ccc(Cl)c(Cl)c2)C1=O)c1cccs1 (centres undefined),17,23,14,24,x
CC(C)C[C@@H]1COc2cccc(N3CCC[C@H]3CO)c2S(=O)(=O)N1,-4,0,-9,0,x
O=C(/C=C1\OCc2ccccc21)c1ccccc1,-11,x,-3,3,x
O=C(OCc1cn(Cc2cc(F)ccc2F)nn1)N1CCOCC1,x,x,x,4,x
CC(C)C[C@@H](CN1CCC[C@H]1CN1C(=O)C(=O)NC[C@@H]1Cc1ccccc1)N1C[C@H](Cc2ccccc2)N(CC2CCCCCC2)C(=O)C1=O,-2,40*,-9,7,25
O=C1[C@@H](C2CC2)[C@@H]2c3ccccc3C=NN2[C@@H]2c3ccccc3C=NN12,x,x,x,3,x
CCc1nn(CC(=O)NCCCN2CCN(C)CC2)c(=O)c2cc3sc(C)cc3n12,6,1,2,-4,x
CC1CCCCC1NC(=O)COC(=O)c1c2c(nc3ccccc13)/C(=C\c1ccco1)CC2 (centres undefined),-8,79*,-1,54*,51*
COc1ccc(Cc2nnc(NS(=O)(=O)c3ccc(NC(C)=O)cc3)s2)cc1,-5,-1,-2,14,x
Oc1ccc(C[C@H]2CN([C@@H](Cc3cccc(O)c3)CN3CCC[C@@H]3CN3C(=S)NC[C@@H]3Cc3ccccc3)C(=S)N2CC2CCCCC2)cc1,2,44*,4,9,33
COc1ccc(NS(=O)(=O)c2cccc(C(=O)N/N=C(\C)c3ccc(-n4ccnc4)cc3)c2)cc1,9,16,10,5,x
O=C(Nc1ccccc1)Nc1nc(-c2ccc(Cl)cc2)cs1,3,0,6,17,x
O=C(Nc1ccc(C2=NCCN2)cc1)c1ccc(C(=O)Nc2ccc(C3=NCCN3)cc2)c(Cl)c1,15,30*,-1,10,13
CCOc1cc(/C=C(/C#N)c2nc3ccccc3[nH]2)ccc1Oc1ccc([N+](=O)[O-])cn1,8,54*,10,9,9
O=[N+]([O-])c1cc(-c2csc(NCCc3nc4cc(Cl)c(N5CCCCC5)cc4n3CCCO)n2)ccc1Cl,17,23,0,14,x
